Experimental data: ChEMBL document CHEMBL1671620, “Mutations in the fks1 gene in Candida albicans, C. tropicalis, and C. krusei correlate with elevated caspofungin MICs uncovered in AM3 medium using the method of the European Committee on Antibiotic Susceptibility Testing” (2008)
Values after ≈ are worked out from the molar mass of the structure shown.

Tests used:
Candida albicans [1] = assay: Antifungal activity against Candida albicans isolate B311 expressing wild type 1,3-beta-glucan synthase grown on RPMI media after 24 hrs by EUCAST microdilution method; settings: isolate B311, 24 h
Pichia kudriavzevii [2] = assay: Antifungal activity against Candida krusei isolate 1 harboring 1,3-beta-glucan synthase HS1 point mutant grown on RPMI media after 24 hrs by EUCAST microdilution method; settings: isolate 1, 24 h
Candida albicans [3] = assay: Antifungal activity against Candida albicans isolate 18 expressing wild type 1,3-beta-glucan synthase grown on AM3 media after 24 hrs by EUCAST microdilution method; settings: isolate 18, 24 h
Candida albicans [4] = assay: Antifungal activity against Candida albicans isolate 6 expressing wild type 1,3-beta-glucan synthase grown on AM3 media after 48 hrs by EUCAST microdilution method; format: functional; settings: isolate 6, 24 h, in the assay text read “after 24 hrs” for “after 48 hrs”
Procedure, shortened: (§1)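 EUCAST (AFST-EUCAST) broth microdilution with caspofungin at 0.015 to 8 μg/ml final, in AM3 with glucose added to 2% final. Final inoculum was 10⁵ yeast cells/ml, with microplates prepared in batches and stored at −20°C. Plates were incubated at 35°C in humid ambient air and read spectrophotometrically after shaking at 24 h and 48 h. MIC was ≥50% growth reduction versus drug-free well; 90% end point also read at both times.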

Candida albicans [5] = assay: Antifungal activity against Candida albicans isolate 11 expressing wild type 1,3-beta-glucan synthase grown on AM3 media after 48 hrs by EUCAST microdilution method; format: functional; settings: isolate 11, 24 h, in the assay text read “after 24 hrs” for “after 48 hrs”
Procedure, shortened: as §1

Candida albicans [6] = assay: Antifungal activity against Candida albicans isolate 11 expressing wild type 1,3-beta-glucan synthase grown on RPMI media after 24 hrs by EUCAST microdilution method; settings: isolate 11, 24 h
Candida albicans [7] = assay: Antifungal activity against Candida albicans isolate 20 harboring 1,3-beta-glucan synthase HS1 point mutant grown on AM3 media after 24 hrs by EUCAST microdilution method; settings: isolate 20, 24 h
Candida albicans [8] = assay: Antifungal activity against Candida albicans isolate 18 expressing wild type 1,3-beta-glucan synthase grown on RPMI media after 24 hrs by EUCAST microdilution method; settings: isolate 18, 24 h
Candida albicans [9] = assay: Antifungal activity against Candida albicans isolate 7 expressing wild type 1,3-beta-glucan synthase grown on RPMI media after 24 hrs by EUCAST microdilution method; settings: isolate 7, 24 h
Candida albicans [10] = assay: Antifungal activity against Candida albicans isolate 5 expressing wild type 1,3-beta-glucan synthase grown on AM3 media after 48 hrs by EUCAST microdilution method; format: functional; settings: isolate 5, 24 h, in the assay text read “after 24 hrs” for “after 48 hrs”
Procedure, shortened: as §1

Candida albicans [11] = assay: Antifungal activity against Candida albicans isolate 13 expressing wild type 1,3-beta-glucan synthase grown on AM3 media after 48 hrs by EUCAST microdilution method; format: functional; settings: isolate 13, 24 h, in the assay text read “after 24 hrs” for “after 48 hrs”
Procedure, shortened: as §1

Candida tropicalis [12] = assay: Antifungal activity against Candida tropicalis isolate 2 harboring 1,3-beta-glucan synthase HS1 point mutant grown on AM3 media after 24 hrs by EUCAST microdilution method; settings: isolate 2, 24 h
Candida albicans [13] = assay: Antifungal activity against Candida albicans isolate 3 expressing wild type 1,3-beta-glucan synthase grown on AM3 media after 48 hrs by EUCAST microdilution method; format: functional; settings: isolate 3, 24 h, in the assay text read “after 24 hrs” for “after 48 hrs”
Procedure, shortened: as §1

Candida tropicalis [14] = assay: Antifungal activity against Candida tropicalis ATCC 750 expressing wild type 1,3-beta-glucan synthase grown on AM3 media after 48 hrs by EUCAST microdilution method; format: functional; settings: ATCC 750, 24 h, in the assay text read “24 hrs” for “48 hrs”
Procedure, shortened: as §1

Candida albicans [15] = assay: Antifungal activity against Candida albicans isolate 8 expressing wild type 1,3-beta-glucan synthase grown on AM3 media after 48 hrs by EUCAST microdilution method; format: functional; settings: isolate 8, 24 h, in the assay text read “after 24 hrs” for “after 48 hrs”
Procedure, shortened: as §1

Candida albicans [16] = assay: Antifungal activity against Candida albicans isolate 14 expressing wild type 1,3-beta-glucan synthase grown on RPMI media after 24 hrs by EUCAST microdilution method; settings: isolate 14, 24 h
Pichia kudriavzevii [17] = assay: Antifungal activity against Candida krusei ATCC 6258 expressing wild type 1,3-beta-glucan synthase grown on RPMI media after 24 hrs by EUCAST microdilution method; settings: ATCC 6258, 24 h
Candida albicans [18] = assay: Antifungal activity against Candida albicans isolate 4 expressing wild type 1,3-beta-glucan synthase grown on RPMI media after 24 hrs by EUCAST microdilution method; settings: isolate 4, 24 h
Candida albicans [19] = assay: Antifungal activity against Candida albicans isolate 2 expressing wild type 1,3-beta-glucan synthase grown on RPMI media after 24 hrs by EUCAST microdilution method; settings: isolate 2, 24 h
Candida tropicalis [20] = assay: Antifungal activity against Candida tropicalis ATCC 750 expressing wild type 1,3-beta-glucan synthase grown on RPMI media after 48 hrs by EUCAST microdilution method; format: functional; settings: ATCC 750, 24 h, in the assay text read “24 hrs” for “48 hrs”
Procedure, shortened: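 EUCAST (AFST-EUCAST) broth microdilution with caspofungin at 0.015 to 8 μg/ml final, in RPMI 1640 buffered to pH 7.0 with 0.165 M MOPS and glucose added to 2% final. Final inoculum was 10⁵ yeast cells/ml. Plates were incubated at 35°C in humid ambient air and read spectrophotometrically after shaking at 24 h and 48 h. MIC was ≥50% growth reduction versus drug-free well; 90% end point also read at both times.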

Candida albicans [21] = assay: Antifungal activity against Candida albicans isolate 13 expressing wild type 1,3-beta-glucan synthase grown on RPMI media after 24 hrs by EUCAST microdilution method; settings: isolate 13, 24 h
Candida albicans [22] = assay: Antifungal activity against Candida albicans isolate 12 expressing wild type 1,3-beta-glucan synthase grown on AM3 media after 48 hrs by EUCAST microdilution method; format: functional; settings: isolate 12, 24 h, in the assay text read “after 24 hrs” for “after 48 hrs”
Procedure, shortened: as §1

Candida albicans [23] = assay: Antifungal activity against Candida albicans isolate 21 harboring 1,3-beta-glucan synthase HS1 point mutant grown on RPMI media after 24 hrs by EUCAST microdilution method; settings: isolate 21, 24 h
Candida albicans [24] = assay: Antifungal activity against Candida albicans isolate 16 expressing wild type 1,3-beta-glucan synthase grown on AM3 media after 48 hrs by EUCAST microdilution method; format: functional; settings: isolate 16, 24 h, in the assay text read “after 24 hrs” for “after 48 hrs”
Procedure, shortened: as §1

Candida albicans [25] = assay: Antifungal activity against Candida albicans isolate 22 harboring 1,3-beta-glucan synthase HS1 point mutant grown on AM3 media after 24 hrs by EUCAST microdilution method; settings: isolate 22, 24 h
Candida albicans [26] = assay: Antifungal activity against Candida albicans isolate 17 expressing wild type 1,3-beta-glucan synthase grown on AM3 media after 48 hrs by EUCAST microdilution method; format: functional; settings: isolate 17, 24 h, in the assay text read “after 24 hrs” for “after 48 hrs”
Procedure, shortened: as §1

Question: For `CC[C@H](C)C[C@H](C)CCCCCCCCC(=O)N[C@H]1C[C@@H](O)[C@@H](NCCN)NC(=O)[C@@H]2[C@@H](O)CCN2C(=O)[C@H]([C@H](O)CCN)NC(=O)[C@H]([C@H](O)[C@@H](O)c2ccc(O)cc2)NC(=O)[C@@H]2C[C@@H](O)CN2C(=O)[C@H]([C@@H](C)O)NC1=O` [CASPOFUNGIN], which MIC (Candida albicans [1]) is on record?
Answer: 0.5 mg/L (≈ 0.457 µM)

Question: And the MIC (Pichia kudriavzevii [2])?
Answer: 8 mg/L (≈ 7.32 µM)

Question: What about the MIC (Candida albicans [3]) of the same compound?
Answer: 0.015 mg/L (≈ 0.0137 µM)

Question: And the MIC (Candida albicans [4])?
Answer: 0.03 mg/L (≈ 0.0274 µM)

Question: What about the MIC (Candida albicans [5]) of the same compound?
Answer: 0.03 mg/L (≈ 0.0274 µM)

Question: And the MIC (Candida albicans [6])?
Answer: 0.5 mg/L (≈ 0.457 µM)

Question: And the MIC (Candida albicans [7])?
Answer: 2 mg/L (≈ 1.83 µM)

Question: What about the MIC (Candida albicans [8]) of the same compound?
Answer: 1 mg/L (≈ 0.915 µM)

Question: What about the MIC (Candida albicans [9]) of the same compound?
Answer: 0.5 mg/L (≈ 0.457 µM)

Question: What about the MIC (Candida albicans [10]) of the same compound?
Answer: 0.03 mg/L (≈ 0.0274 µM)

Question: What about the MIC (Candida albicans [11]) of the same compound?
Answer: 0.03 mg/L (≈ 0.0274 µM)

Question: And the MIC (Candida tropicalis [12])?
Answer: 1 mg/L (≈ 0.915 µM)

Question: And the MIC (Candida albicans [13])?
Answer: 0.06 mg/L (≈ 0.0549 µM)

Question: And the MIC (Candida tropicalis [14])?
Answer: 0.06 mg/L (≈ 0.0549 µM)

Question: And the MIC (Candida albicans [15])?
Answer: 0.03 mg/L (≈ 0.0274 µM)

Question: And the MIC (Candida albicans [16])?
Answer: 1 mg/L (≈ 0.915 µM)

Question: And the MIC (Pichia kudriavzevii [17])?
Answer: 1 mg/L (≈ 0.915 µM)

Question: And the MIC (Candida albicans [18])?
Answer: 0.5 mg/L (≈ 0.457 µM)

Question: And the MIC (Candida albicans [19])?
Answer: 0.25 mg/L (≈ 0.229 µM)

Question: What about the MIC (Candida tropicalis [20]) of the same compound?
Answer: 0.5 mg/L (≈ 0.457 µM)

Question: And the MIC (Candida albicans [21])?
Answer: 0.5 mg/L (≈ 0.457 µM)

Question: What about the MIC (Candida albicans [22]) of the same compound?
Answer: 0.03 mg/L (≈ 0.0274 µM)

Question: What about the MIC (Candida albicans [23]) of the same compound?
Answer: 2 mg/L (≈ 1.83 µM)

Question: And the MIC (Candida albicans [24])?
Answer: 0.03 mg/L (≈ 0.0274 µM)

Question: What about the MIC (Candida albicans [25]) of the same compound?
Answer: 1 mg/L (≈ 0.915 µM)

Question: And the MIC (Candida albicans [26])?
Answer: 0.03 mg/L (≈ 0.0274 µM)
